Measured values as given in publication PMC5801548 (Bioconjugate chemistry, 2017).

How the values were obtained:
P. aeruginosa ATCC 27853 = test: Disk diffusion assay; type: cell-based; conditions: Pa ATCC 27853, 20 μg on blank disc (Ø = 0.6 cm), 24 h
Procedure, shortened: (§1)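 The test compound (20 µg) was loaded onto a blank 0.6 cm disc and placed on an agar plate inoculated with the bacterium. The plate was incubated for 24 h, and the diameter of the bacteria-free zone around the disc was measured in cm. Saline was included as a control.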

A. baumannii ATCC 19606 [1] = test: Disk diffusion assay; type: cell-based; conditions: Ab ATCC 19606, 20 μg on blank disc (Ø = 0.6 cm), 24 h
Procedure, shortened: as §1

Ab ATCC 19606 = conditions: broth microdilution, mass basis; data with * ref [21]; cited from earlier work
A. baumannii ATCC 19606 [2] = test: Time-kill study; type: cell-based; conditions: 4 × MIC (mass based; higher value where MIC is a range)

colistin
Diameter of Zone of Inhibition (ZOI) (P. aeruginosa ATCC 27853): 1.8 cm
Diameter of Zone of Inhibition (ZOI) (A. baumannii ATCC 19606 [1]): 1.8 cm
Minimum inhibitory concentration against Ab ATCC 19606 (MIC) (Ab ATCC 19606): 1* mg/L

colistin methanesulfonate [CMS]
Diameter of Zone of Inhibition (ZOI) (P. aeruginosa ATCC 27853): 1.7 cm
Diameter of Zone of Inhibition (ZOI) (A. baumannii ATCC 19606 [1]): 1.8 cm
Time to inhibit the growth of bacteria to levels approaching the detection limit (A. baumannii ATCC 19606 [2]): around 6 h
Minimum inhibitory concentration against Ab ATCC 19606 (MIC) (Ab ATCC 19606): 16* mg/L
